Assay outcomes (PubChem)
Pf Dd2 growth: P. falciparum Dd2 growth inhibition; SYBR Green, 72 h; hits give low values; 2.3% of 94,000 active; activity change, % at 10 µM; in the data active = activity change below about -80%; inconclusive = no clear call, values can overlap the other calls
GASC1 inh: blocks human GASC-1 (KDM4C) demethylase activity | GST-KDM4C 2-372, H3K9me3 peptide, LANCE TR-FRET | inhibition, % at 12.5 µM | 0.15% of 96,000 active;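 active = mean replicate inhibition above about 25%, with at least 55% of replicates also reaching it, limit read from the data, passing the limit was not always enough; inconclusive = only one of those two conditions met; inactive = neither condition met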
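reagent = H3K9me3 peptide substrate, Fe(II), 2-oxoglutarate | system = GST-tagged GASC-1 (JMJD2C) catalytic fragment, aa 2-372 | amount = enzyme final amount 10 nM | read-out = Fall in 671/618 emission ratio as inhibition | medium = HEPES buffer, pH 7.5, plus ascorbate | schedule = 30 min reaction, 60 min detection, RT | measured by = LANCE TR-FRET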
Tcruzi prolif: T. cruzi proliferation inhibition | T. cruzi beta-gal in NIH3T3, GalScreen luminescence, 90 h | inhibition, % at 8.34 µM | 5.9% of 77,000 active;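 active = mean inhibition above about 93%, with at least 55% of replicates each passing it, limit read from the data, passing the limit was not always enough; inconclusive = only one of those two conditions holds; inactive = neither condition holds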
IDH1 mut inh: inhibitors of human IDH1 R132H; IDH1 R132H reductase, diaphorase/resazurin fluorescence, 60 min; inhibition, % at 10 µM; 0.18% of 70,000 active; O75874; in the data active = inhibition above about 34%; inconclusive = no clear call, values can overlap the other calls; inactive = below about 11%;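 note: 0% = DMSO and 100% = no enzyme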
Target sequence (O75874 whole entry R132H): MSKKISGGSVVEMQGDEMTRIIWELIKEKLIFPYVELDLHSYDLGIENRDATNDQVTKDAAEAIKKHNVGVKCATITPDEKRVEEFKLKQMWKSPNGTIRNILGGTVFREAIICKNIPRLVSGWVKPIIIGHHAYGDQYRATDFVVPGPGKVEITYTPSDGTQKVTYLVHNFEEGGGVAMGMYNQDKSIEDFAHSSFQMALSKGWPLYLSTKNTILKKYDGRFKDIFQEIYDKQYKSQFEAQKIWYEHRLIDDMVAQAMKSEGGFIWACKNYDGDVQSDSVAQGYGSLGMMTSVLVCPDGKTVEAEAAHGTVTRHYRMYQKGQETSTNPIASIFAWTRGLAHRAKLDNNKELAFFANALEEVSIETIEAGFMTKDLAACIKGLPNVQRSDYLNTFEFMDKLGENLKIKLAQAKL
Active calls of the source: *; ? = inconclusive; · = no result given; ! = a repeat was not active. Hits are enriched below; roughly 5.9% of the tested compounds scored in any of these assays.

SMILES	Pf Dd2 growth	GASC1 inh	Tcruzi prolif	IDH1 mut inh
C[C@@H]1CN([C@H](C)CO)C(=O)c2cc(NC(=O)c3ccccc3)ccc2O[C@@H](C)CCCCO[C@@H]1CN(C)S(=O)(=O)c1ccc(Cl)cc1	-82*	0	94	1
CCCC#Cc1ccc([C@H]2[C@@H](CO)N3CCCCN(S(=O)(=O)Cc4ccccc4)C[C@@H]23)cc1	-23	0	82	·
CC(C)NC(=O)Nc1ccc2c(c1)C(=O)N([C@@H](C)CO)C[C@@H](C)[C@H](CN(C)C(=O)Nc1cccc3ccccc13)OCCCC[C@H](C)O2	-86*	0	-65	·
C[C@@H]1CCCCO[C@@H](CN(C)Cc2ccc(C(=O)Nc3ccccc3N)cc2)[C@@H](C)CN([C@H](C)CO)C(=O)c2cc(NC(=O)Nc3ccc(F)cc3)ccc2O1	-87*	0	·	·
C[C@H](CO)N1C[C@H](C)[C@H](CN(C)S(=O)(=O)c2ccccc2)OCCCC[C@H](C)Oc2ccc(N(C)C)cc2C1=O	-38	1	34	0
CO[C@@H]1CN(C)C(=O)c2ccc(NS(=O)(=O)c3cccc(F)c3)cc2OC[C@H](C)N(Cc2cc(F)ccc2F)C[C@@H]1C	-23	1	·	0
Cc1ccc(S(=O)(=O)N(C)C[C@H]2Oc3c(NC(=O)CCCCCC(=O)Nc4ccccc4N)cccc3C(=O)N([C@H](C)CO)C[C@H]2C)cc1	-90*	0	·	0
Cc1ccc(SCc2[nH]n(-c3nc4ccccc4s3)c(=O)c2C=NCc2ccco2)cc1	·	·	·	-1
C[C@@H]1CN([C@H](C)CO)C(=O)c2cc(NC(=O)Nc3ccc4c(c3)OCO4)ccc2O[C@@H](C)CCCCO[C@@H]1CN(C)S(=O)(=O)c1ccc(Cl)cc1	-88*	1	51	0
Cc1ccc(S(=O)(=O)N2C(=O)CCC2C(=O)Nc2cccc3c2CCCC3)cc1 (stereo not given)	·	·	·	-1
C[C@@H]1CN([C@H](C)CO)S(=O)(=O)c2ccc(C#Cc3ccncc3)cc2O[C@H]1CN(C)S(=O)(=O)c1ccc(F)cc1	-86*	-9	107	0
CC(C)Oc1ccccc1NC(=O)CSc1nnc(-c2ccccc2Cl)o1	·	·	·	0
Cn1c(SCC(=O)Nc2ccnc3ccccc23)nnc1-c1ccncc1	·	·	·	0
C[C@@H]1CCCCO[C@@H](CN(C)Cc2ccc(Cl)c(Cl)c2)[C@H](C)CN([C@H](C)CO)C(=O)c2cc(NC(=O)Nc3ccc4c(c3)OCO4)ccc2O1	-88*	-3	98	-1
CC(C)NC(=O)Nc1cccc2c1O[C@@H](CN(C)Cc1ccc(C(=O)Nc3ccccc3N)cc1)[C@@H](C)CN([C@@H](C)CO)C2=O	-20	1	·	0
COc1cccc(-c2ccc3c(c2)[C@@H]2[C@@H](CCN2C(=O)C2CCCC2)[C@H](CO)N3)c1	-86*	-3	·	·
C[C@H](CO)N1C[C@H](C)[C@@H](CN(C)Cc2ccc(Oc3ccccc3)cc2)Oc2ccc(NC(=O)Nc3ccc(C(F)(F)F)cc3)cc2C1=O	-65	1	68	1
C[C@@H]1CN([C@H](C)CO)C(=O)c2cccc(NC(=O)CCCCCC(=O)Nc3ccccc3N)c2O[C@@H]1CN(C)Cc1ccc(C(F)(F)F)cc1	-92*	-1	·	0
Cc1ccc(S(=O)(=O)N(C)C[C@@H]2OCCCC[C@H](C)Oc3ccc(NC(=O)Nc4ccccc4)cc3C(=O)N([C@H](C)CO)C[C@H]2C)cc1	-90*	1	74	·
COc1ccc(C#Cc2ccc3c(c2)O[C@H](CN(C)C(=O)Nc2cccc(OC)c2)[C@@H](C)CN([C@H](C)CO)S3(=O)=O)cc1	-81*	-7	68	·
O=C(CCn1cnc2ccccc2c1=O)Nc1ccc(S(=O)(=O)N2CCOCC2)cc1	·	·	·	0
CCCN(C)C[C@H]1OCCCC[C@@H](C)Oc2ccc(NC(=O)Nc3ccc(C(F)(F)F)cc3)cc2C(=O)N([C@H](C)CO)C[C@H]1C	-83*	0	17	0
COc1cccc(C(=O)Nc2ccc3c(c2)OC[C@@H](C)N(CCc2ccccc2)C[C@H](C)[C@H](OC)CN(C)C3=O)c1	-41	4	88	-1
CCC(=O)N1CCC2(CC1)CN(Cc1cccc(Cl)c1)[C@H](CO)c1c2c2ccc(OC)cc2n1C	-89*	-1	·	·
CC(C)CC#Cc1ccc([C@@H]2[C@@H](CO)N3CCCCN(S(=O)(=O)Cc4ccccc4)C[C@@H]23)cc1	-83*	1	80	·
SMILES	Pf Dd2 growth	GASC1 inh	Tcruzi prolif	IDH1 mut inh
Cc1cccc(-c2ccc([C@@H]3[C@@H]4CN(C(=O)CN(C)C)C[C@H]3N4)cc2)c1	-85*	-3	·	·
Cc1cc(C)c2oc(-c3ccc(C)c(NC(=O)COc4ccc(Cl)cc4)c3)nc2c1	·	·	·	0
CCc1csc(N2[C@H](C#N)[C@H](c3ccc(-c4ccc(F)cc4)cc3)[C@H]2CO)n1	-2	-2	94	·
CCC(=O)N1CCC2(CC1)CN(CC1CCCCC1)[C@@H](CO)c1c2c2ccc(OC)cc2n1C	-85*	-2	·	·
C/C=C/C1=C(Cl)C(=O)[C@@H](O)[C@@]1(O)C(=O)OC	·	·	·	0
C[C@@H]1CN([C@@H](C)CO)C(=O)c2cccc(NC(=O)CCCCCC(=O)Nc3ccccc3N)c2O[C@@H]1CN(C)Cc1ccc(C(F)(F)F)cc1	-92*	-1	94	·
C[C@@H]1CN([C@H](C)CO)C(=O)c2cccc(NC(=O)CCCCCC(=O)Nc3ccccc3N)c2O[C@@H]1CN(C)S(=O)(=O)c1cccs1	-84*	2	·	·
COCC(=O)N1CC[C@@H]2[C@H]1c1cc(C#Cc3ccc(OC)cc3)ccc1N[C@@H]2CO	-18	-1	42	·
O=C(C[C@H]1CC[C@H]2[C@@H](COC[C@@H](O)CN2CCC(F)(F)F)O1)NCC1CCCCC1	3	-1	74	·
CNC(=O)CN(c1ccc(Br)c(C)c1)S(C)(=O)=O	·	·	·	0
COc1ccc(C#Cc2ccc3c(c2)[C@H]2[C@H](CCN2C(=O)c2ccccn2)[C@@H](CO)N3)cc1	-91*	-2	·	·
COc1ccc(NC(=O)Nc2ccc3c(c2)C(=O)N([C@@H](C)CO)C[C@H](C)[C@H](CN(C)CC2CCCCC2)OCCCC[C@H](C)O3)cc1	-84*	-1	68	1
COc1ccc(S(=O)(=O)N(C)C[C@H]2OCCCC[C@H](C)Oc3ccc(NC(=O)Nc4ccc(F)cc4)cc3C(=O)N([C@H](C)CO)C[C@H]2C)cc1	-81*	-2	44	0
Cc1ccc(S(=O)(=O)N(C)C[C@@H]2OCCCC[C@H](C)Oc3ccc(NC(=O)Nc4ccc(C(F)(F)F)cc4)cc3C(=O)N([C@@H](C)CO)C[C@@H]2C)cc1	-85*	-1	·	1
O=[N+]([O-])c1ccccc1S(=O)(=O)Nc1nccs1	·	·	·	1
COc1cccc(S(=O)(=O)N(C)C[C@H]2Oc3cc(C4=CCCC4)ccc3S(=O)(=O)N([C@@H](C)CO)C[C@H]2C)c1	-4	-2	74	0
Cn1c(SCC(=O)Nc2ccccc2C(=O)Nc2ccccc2)nc2ccccc2c1=O	·	·	·	0
C[C@@H]1CCCCO[C@H](CN(C)S(=O)(=O)c2cccs2)[C@H](C)CN([C@@H](C)CO)C(=O)c2cc(NC(=O)Nc3ccc(F)cc3)ccc2O1	-53	6	59	·
CC1(C)Cc2c(c(N3CCOCC3)nc3sc4c(SCc5nc6ccccc6[nH]5)ncnc4c23)CO1	·	·	·	1
C[C@H](CO)N1C[C@H](C)[C@@H](CN(C)C(=O)[C@H](C)c2ccccc2)OCc2ccccc2-c2c(n(C)c3ccccc23)C1=O	-94*	-2	·	·
Cc1ccc(S(=O)(=O)N(C)C[C@@H]2Oc3ccc(NS(=O)(=O)c4ccc(Cl)cc4)cc3CC(=O)N([C@@H](C)CO)C[C@@H]2C)cc1	-81*	0	42	0
